From ChEMBL document CHEMBL4270666, “Development of Dihydrodibenzooxepine Peroxisome Proliferator-Activated Receptor (PPAR) Gamma Ligands of a Novel Binding Mode as Anticancer Agents: Effective Mimicry of Chiral Structures by Olefinic E/ Z-Isomers” (J Med Chem, 2018) come the findings set out here.

Experiment [1] addresses T1, Peroxisome proliferator-activated receptor gamma (Homo sapiens, UniProt P37231).
T1 sequence (P37231 whole entry): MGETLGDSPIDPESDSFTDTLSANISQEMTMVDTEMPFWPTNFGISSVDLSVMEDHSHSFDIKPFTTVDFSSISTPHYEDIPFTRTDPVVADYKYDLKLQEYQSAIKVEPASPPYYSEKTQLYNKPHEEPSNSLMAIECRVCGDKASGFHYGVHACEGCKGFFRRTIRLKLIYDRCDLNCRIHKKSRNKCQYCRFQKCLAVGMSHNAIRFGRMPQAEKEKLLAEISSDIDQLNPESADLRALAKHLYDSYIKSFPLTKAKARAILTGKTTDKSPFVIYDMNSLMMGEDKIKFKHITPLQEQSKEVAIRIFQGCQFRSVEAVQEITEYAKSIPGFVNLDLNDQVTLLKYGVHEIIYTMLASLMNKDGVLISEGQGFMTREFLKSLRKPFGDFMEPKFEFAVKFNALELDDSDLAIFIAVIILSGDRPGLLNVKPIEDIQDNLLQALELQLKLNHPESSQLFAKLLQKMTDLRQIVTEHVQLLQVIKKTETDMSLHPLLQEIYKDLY
The experiment is described as follows: Transactivation of PPARgamma (unknown origin) transfected in human DRO cells after 24 hrs by dual luciferase reporter gene assay. It counts as cell-based. Background: In a reporter assay the amount or activity of a reporter protein is the signal.

Experiment [2] in a line: Inhibition of cologenic growth of human DRO cells at 1 nM after 2 weeks by soft agar assay relative to control. It counts as functional. As to conditions: 336 h.
For experiment [3], the target named is T1, Peroxisome proliferator-activated receptor gamma. The experiment is described as follows: Transactivation of GAL4-fused human PPARgamma transfected in HEK293BENA cells after 24 hrs by steady glo-luciferase reporter gene assay. It counts as cell-based.
Experiment [4] concerns the target T2, Peroxisome proliferator-activated receptor gamma (Homo sapiens) (UniProt P37231).
T2 sequence (whole entry): T1 sequence (P37231 whole entry)
The experiment is described as follows: Agonist activity at PPARgamma in human MKN45 cells assessed as cell differentiation at 30 nM after 5 days by Hoechst 33342 staining-based assay relative to control. The essentials: (§1)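 MKN45 cells grown in RPMI1640 with 10% FBS, penicillin/streptomycin, 37 °C, 5% CO2; seeded 2500 cells/well, exposed to compound (1-1000 nM, N = 3 per concentration) for 5 days. Hoechst 33342 nuclear stain, imaged; nuclear areas above 1,015.58 μm2 counted as aggregated clusters; aggregated-cluster area over total cell area gives aggregation rate, normalized to a reference agonist's maximum; EC50 at half-maximal activity.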

Experiment [5] has as its target T2, Peroxisome proliferator-activated receptor gamma (Homo sapiens). The experiment in a line: Transactivation of PPARgamma in human MKN45 cells assessed as decrease in vimentin gene expression at 10 to 100 nM after 72 hrs by quantitative PCR analysis. It counts as cell-based. The method, boiled down: (§2)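 MKN45 cells treated with compound for 72 h (N = 3 per concentration); cells washed in cold PBS, total RNA isolated, transcript levels measured by quantitative PCR and corrected to GAPDH; fold-induction expressed relative to control/baseline.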

The target is the same in experiment [6]. The experiment in a line: Transactivation of PPARgamma in human MKN45 cells assessed as increase in angptl4 gene expression at 10 to 100 nM after 72 hrs by quantitative PCR analysis. The experiment is classed as cell-based. The essentials:
as §2

Experiment [7] shares this target. The experiment is described as follows: Transactivation of PPARgamma in human MKN45 cells assessed as increase in adfp gene expression at 10 to 100 nM after 72 hrs by quantitative PCR analysis. The experiment is classed as cell-based. The essentials: as §2
Experiment [8] has the same target. The experiment in a line: Agonist activity at PPARgamma in human MKN45 cells assessed as cell differentiation at 100 nM after 5 days by Hoechst 33342 staining-based assay. The essentials: as §1
A further experiment is filed under the species Mus musculus. The experiment in a line: Antidiabetic activity in db/db diabetic mouse model assessed as reduction in blood glucose levels relative to vehicle-treated control. The experiment is classed as functional. Also noted: scale not given: the % may be the effect or the level left.

The source made the active and inactive calls. The calls are words filed in the database; no cut-off is given here.

As for `Cc1cc(Oc2ccc3nc(COc4ccc(CC5SC(=O)NC5=O)cc4)n(C)c3c2)cc(C)c1N` (configuration not stated) [EFATUTAZONE], the EC50 in experiment [1] is 1 nM. Besides, in [2], at 0.001 µM the inhibition was 63%.
`CCCc1nc(-c2ccncc2)cn1Cc1ccc2c(c1)COc1ccccc1/C2=C(\C)c1noc(=O)[nH]1` had an EC50 in experiment [3] of 593 nM.
For `CCCCCS(=O)(=O)NC(=O)c1ccc2nc(C)n(Cc3ccc(Cl)cc3Cl)c2c1` [ATX08-001], it took 163 nM to reach a half-maximal effect in experiment [3] (EC50).
Still for that read-out and setting: in the case of `CCCc1nc2c(NS(C)(=O)=O)cccc2n1Cc1ccc2c(c1)COc1ccccc1/C2=C(\C)c1noc(=O)[nH]1` it was 166 nM.
Take `CCCc1nc2c(C)cccc2n1Cc1ccc2c(c1)COc1ccccc1/C2=C(\C)c1noc(=O)[nH]1`: in [4], the Activity is 94%. Further, the result in experiment [5], in [6], in experiment [7] and in experiment [8] was Active.
As for `CCCc1nc(-c2ccccc2)cn1Cc1ccc2c(c1)COc1ccccc1/C2=C(\C)c1noc(=O)[nH]1`, the EC50 in experiment [3] stood at 151 nM.
`CCCc1nc2ccccc2n1Cc1ccc2c(c1)COc1ccccc1/C2=C(\C)c1noc(=O)[nH]1` came in with an EC50 in experiment [3] of 2.7 nM.
The same measure, in the same setting: with `CCCc1nc2c(CO)cccc2n1Cc1ccc2c(c1)COc1ccccc1/C2=C(\C)c1noc(=O)[nH]1` the figure was 33 nM; with `CCc1nc2c(C)cc(C)nc2n1Cc1ccc2c(c1)CCc1ccccc1/C2=C(\C)c1noc(=O)[nH]1`, 177 nM.
For the molecule `CCCc1nc2c(C(=O)NCCO)cccc2n1Cc1ccc2c(c1)COc1ccccc1/C2=C(\C)c1noc(=O)[nH]1`, the EC50 in experiment [3] was found to be 57 nM.
As to `O=S(=O)(Nc1cc(Cl)c(Oc2cnc3ccccc3c2)c(Cl)c1)c1ccc(Cl)cc1Cl` [INT131], the Activity in the experiment filed under Mus musculus is 60%.
Turning to `CCc1nc2c(C)cc(C)nc2n1Cc1ccc2c(c1)COc1ccccc1/C2=C(\C)c1noc(=O)[nH]1`, in experiment [3], a half-maximal effect (EC50) was put at 84 nM.

The EC50 is the concentration giving half of the maximal effect. Broadly, the inhibition is the change of the read-out against control, counted positive when it falls.
